Results collected from several papers.
Each line is one published result; the experiments were not run side by side.
PIK3CA M1043I: Phosphatidylinositol 4,5-bisphosphate 3-kinase catalytic subunit alpha isoform (PIK3CA, Homo sapiens, UniProt P42336, M1043I)
PIK3CA: Phosphatidylinositol 4,5-bisphosphate 3-kinase catalytic subunit alpha isoform (PIK3CA, Homo sapiens, UniProt P42336)
PIK3CA E542K: Phosphatidylinositol 4,5-bisphosphate 3-kinase catalytic subunit alpha isoform (PIK3CA, Homo sapiens, UniProt P42336, E542K)

target	effect on	mode	method	tested at	measurement	result	Compound
PIK3CA M1043I	binding	–	–	1 µM	remaining binding	100%	CN1CCN(C(=O)c2ccc(NC(=O)Nc3ccc(N(C)c4ccnc(Nc5ccc(CS(C)(=O)=O)cc5)n4)cc3)cc2)CC1
PIK3CA	enzyme activity	inhibitor	–	1 µM	inhibition	0%	C=CC(=O)N1CCC([C@@H]2CCNc3c(C(N)=O)c(-c4ccc(Oc5ccccc5)cc4)nn32)CC1
Phosphatidylinositol 4,5-bisphosphate 3-kinase catalytic subunit alpha isoform (PIK3CA, Homo sapiens, UniProt P42336, H1047Y)	binding	–	–	1 µM	remaining binding	74%	Cc1ccc(NC(=O)c2ccnc(C(F)(F)F)c2)cc1-c1cc(OCCO)nc(N2CCOCC2)c1
PIK3CA M1043I	enzyme activity	inhibitor	–	1 µM	inhibition	1%	CO[C@@H]1[C@H](N(C)C(=O)c2ccccc2)C[C@H]2O[C@]1(C)n1c3ccccc3c3c4c(c5c6ccccc6n2c5c31)C(=O)NC4
PIK3CA E542K	cell-free assay	–	–	1 µM	remaining signal	100%	C[C@H]1CC[C@H](n2c3cnccc3c3cnc(Nc4ccc5c(n4)CCN(C(=O)CO)C5)nc32)CC1
PIK3CA	enzyme activity	inhibitor	–	0.1 µM	inhibition	-4.62%	Cc1cc(O)c(-c2ccc([C@@H](C)CN(C)C)cc2)c2c1[nH]c(=O)c1sccc12
PIK3CA E542K	binding	–	–	0.1 µM	remaining binding	68%	C1=C/COCc2cc(ccc2OCCN2CCCC2)Nc2nccc(n2)-c2cccc(c2)COC/1
PIK3CA E542K	binding	–	competition with immobilised ligand	0.5 µM	remaining binding	96%	CCCCC(=O)Nc1ccc(-c2ccc3ncn(CCC)c(=O)c3c2)cn1
Phosphatidylinositol 4,5-bisphosphate 3-kinase catalytic subunit alpha isoform (PIK3CA, Homo sapiens, UniProt P42336, I800L)	enzyme activity	inhibitor	–	1 µM	inhibition	8%	C=CC(=O)N1CCC[C@@H](n2nc(-c3ccc(Oc4ccccc4)cc3)c3c(N)ncnc32)C1
PIK3CA	enzyme activity	inhibitor	–	0.2 µM	inhibition	7.89%	C#Cc1cc(-c2cc(Nc3nc(N[C@@H](C)c4ccc(F)cn4)ncc3Cl)n[nH]2)ccc1C=O
Phosphatidylinositol 4,5-bisphosphate 3-kinase catalytic subunit alpha isoform (PIK3CA, Homo sapiens, UniProt P42336, C420R)	enzyme activity	inhibitor	–	1 µM	inhibition	17%	CC#CC(=O)N1CCC[C@H]1c1nc(-c2ccc(C(=O)Nc3ccccn3)cc2)c2c(N)nccn12
PIK3CA E542K	binding	–	–	1 µM	remaining binding	92%	COc1ccc2[nH]c3c4[nH]c5ccc(OC)cc5c4c4c(c3c2c1)C(=O)NC4=O
